According to paper PMC8095719 (Science translational medicine, 2020):
Like-named read-outs stand apart in the source and are kept apart here.

How the values were obtained:
β-catenin = assay: Western blot of β-catenin in SH-SY5Y cultured cells; assay type: cell-based; conditions: 10 μM, 24 hours
[1] = test system: CRMP2 phosphorylation (p-CRMP2); assay: Western blot of CRMP2 phosphorylation in SH-SY5Y cultured cells; assay type: cell-based; conditions: 10 μM
[2] = plasma, CSF and brain pharmacokinetics in C57BL/6 mice; assay type: in vivo, mouse; conditions: 30 mg/kg ip; for brain entry after in vivo dosing: confirmed by hippocampal APP phosphorylation and LTD
Method in brief: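 Male C57BL/6 mice received a single 30 mg/kg ip dose. Blood was taken into K2-EDTA from three mice per time point, and plasma was stored below −70°C. CSF and brain were sampled at 0.08, 0.5, 1, 2, 4, 8 and 24 h. Brains were rinsed in PBS pH 7.4 and homogenised in ice-cold PBS to three times brain weight before analysis.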

Fmr1^−/y mice [3] = assay: audiogenic seizure; assay type: in vivo, mouse; conditions: for AGS incidence, chronic dosing: 30 mg/kg ip daily for five days
Method in brief: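 Male Fmr1−/y mice were housed on static racks to avoid auditory desensitisation. Doses were 30 mg/kg ip in 10% DMSO/45% PEG 400/45% saline. Acute: one injection 1–2 h before alarm exposure in a separate room. Chronic: four daily injections plus a fifth 1–2 h before testing. The mGluR5 antagonist comparator was given as three doses every 48 h. Incidence was compared by two-tailed Fisher's exact test.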

mouse hippocampal slices = assay: metabolic labeling of protein synthesis in hippocampal slices; assay type: cell-based
Method in brief: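 Hippocampal slices (500 μm) came from male P28–P32 Fmr1−/y and WT littermates and were kept in oxygenated aCSF at 32.5°C. Compound was applied at 10 μM. Slices were labelled with [35S]Met/Cys for 30 min, then proteins were TCA-precipitated and counted by scintillation. Counts per minute per μg protein were normalised to the labelling aCSF and expressed as percent WT. Analysis was two-way ANOVA for genotype × treatment.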

[4] = test system: layer 5 of the visual cortex slices; assay: evoked and spontaneous spiking in visual cortex slices; assay type: cell-based, mouse; conditions: 10 μM
Method in brief: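 Visual cortex slices (350 μm) came from P16–P21 male WT and Fmr1−/y mice, cut in ice-cold sucrose solution. Recovery was 30 min at 32°C, then 2.5 h at room temperature in modified aCSF. White matter was stimulated with 0.2 ms pulses every 30 s at 35–80 μA, with extracellular recording in layer 5. Recording ran 30 min in vehicle (60 trials), then 30 min with 10 μM compound from 50 mM DMSO stock. Analysis was two-way repeated-measures ANOVA with Bonferroni post hoc.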

[5] = test system: mouse hippocampal slices (CA1 fEPSP); assay: NMDAR-dependent LTD and synaptic transmission in hippocampal slices; assay type: cell-based; conditions: for NMDAR-dependent LTD, acute application: wild-type hippocampal slices, 10 μM, LFS 900 pulses at 3 Hz
[6] = test system: mouse hippocampal slices (CA1 fEPSP); assay: mGluR-dependent LTD; assay type: cell-based; conditions: DHPG 100 μM, 5 min
[7] = test system: T668 of amyloid precursor protein (APP); assay: Western blot of APP phosphorylation in dorsal hippocampus after in vivo dosing; parameters: species or system mouse; conditions: Fmr1^−/y mice, five days
wild-type mice = assay: MK-801–induced hyperlocomotion; assay type: in vivo, mouse; conditions: MK-801 0.3 mg/kg
Fmr1^−/y mice [8] = conditions: 30 mg/kg ip chronic, over 48 hours
GSK3β [9] = conditions: cited from earlier work; for IC50: read-out: biochemical IC50 against GSK3β, reported values
GSK3β [10] = conditions: cited from earlier work; for EC50: read-out: cellular EC50 against GSK3β, HEK293 cells
[11] = test system: mouse hippocampal slices (CA1 fEPSP); conditions: previous studies; cited from earlier work
T514 of CRMP2 = assay: Western blot of CRMP2 phosphorylation in dorsal hippocampus after in vivo dosing; parameters: species or system mouse; conditions: Fmr1^−/y mice, five days dosing
Fmr1^−/y mice [12] = conditions: cited from earlier work
Fmr1^−/y mice [13] = conditions: chronic dietary treatment; cited from earlier work
GSK3 = conditions: lithium treatment in patients with bipolar disorder; cited from earlier work
GSK3α [14] = conditions: read-out: cellular EC50 against GSK3α; HEK293 cells; cited from earlier work
GSK3α [15] = conditions: read-out: biochemical IC50 against GSK3α; reported values; cited from earlier work
[16] = Fmr1^−/y mice, 30 mg/kg ip, 1 hour before stimulus
[17] = Fmr1^−/y hippocampal slices, 10 μM
[18] = Fmr1^−/y visual cortical slices
[19] = wild-type visual cortical slices

## CC[C@]1(c2ccccc2)C2=CNNC2=NC2=C1C(=O)CC(C)(C)C2 [BRD0705, (S)-4-ethyl-7,7-dimethyl-4-phenyl-1,2,4,6,7,8-hexahydro-5H-pyrazolo[3,4-b]quinolin-5-one]
β-catenin
  effect on β-catenin: no effect on β-catenin
[1]
  CRMP2 phosphorylation (p-CRMP2): decrease of CRMP2 phosphorylation
[2]
  brain entry after in vivo dosing: successfully entered the brain
Fmr1^−/y mice [3]; Fmr1^−/y mice
  AGS incidence, chronic dosing: no apparent loss of efficacy
Fmr1^−/y mice [3]; [16]
  AGS incidence, acute dosing: significant reduction in seizure incidence
Fmr1^−/y mice [3]; wild-type mice, 30 mg/kg ip
  AGS incidence, acute dosing: had no effect on seizure incidence
Mouse hippocampal slices; [17]
  basal protein synthesis: reduced elevated protein synthesis
Mouse hippocampal slices; wild-type hippocampal slices, 10 μM, CDPPB 10 μM
  CDPPB (mGluR5)-stimulated protein synthesis: blocked the elevation in protein synthesis
Mouse hippocampal slices; wild-type mice
  basal protein synthesis: no effect on basal protein synthesis
[4]; [18]
  number of evoked action potentials: significantly reduced the number of action potentials
  number of spontaneous action potentials: significantly reduced the number of spontaneous action potentials
[4]; [19]
  number of evoked action potentials: had no effect on WT visual cortical slices
[5]
  NMDAR-dependent LTD, acute application: blocked low-frequency stimulation–induced LTD
[5]; wild-type mice
  synaptic transmission: no effect
[6]; Fmr1^−/y hippocampal slices
  mGluR-dependent LTD: blocked induction of LTD
[6]; wild-type hippocampal slices
  mGluR-dependent LTD: blocked induction of LTD
[7]; 30 mg/kg ip QD
  APP phosphorylation (T668) in dorsal hippocampus: reduced APP phosphorylation
wild-type mice; 30 mg/kg ip
  effect of pretreatment on MK-801–induced hyperlocomotion: had no effect on the behavioral response to MK-801
Fmr1^−/y mice [8]
  inhibitory avoidance memory acquisition and extinction: exhibited normal memory acquisition and extinction
GSK3β [9]
  IC50: […]
GSK3β [10]
  EC50: […]
GSK3β [10]; read-out: cellular IC50 against GSK3β, HEK cells
  IC50: […]

## O=C1NC(=O)C(c2ccccc2[N+](=O)[O-])=C1Nc1ccc(O)c(Cl)c1 [SB415286]
[11]
  NMDAR-dependent LTD: reliably inhibit LTD

## Cc1nc(C#Cc2ccnc(Cl)c2)c(C)n1-c1ccc(OC(F)(F)F)cc1 [CTEP, 2-chloro-4-((2,5-dimethyl-1-(4-(trifluoromethoxy)phenyl)-1H-imidazol-4-yl)ethynyl) pyridine, reference compound]
Fmr1^−/y mice [3]; Fmr1^−/y mice, 2 mg/kg ip
  AGS incidence, acute dosing: significantly reduced the incidence of AGS
Fmr1^−/y mice [3]; Fmr1^−/y mice, three consecutive doses over 5 days, 2 mg/kg ip
  AGS protection after chronic dosing: protection was completely lost

## [Cl-].[Li+] [lithium, lithium chloride]
[7]; 60 mg/kg ip twice daily
  APP phosphorylation (T668) in dorsal hippocampus: reduced APP phosphorylation
T514 of CRMP2
  phosphorylation of T514 of CRMP2 in hippocampus in vivo: not changed
Fmr1^−/y mice [12]
  AGS protection: protect Fmr1^−/y mice from AGS
  AGS, daily injections over 5 days: effectively reduce AGS
[11]
  NMDAR-dependent LTD: reliably inhibit LTD
Fmr1^−/y mice [13]
  rates of cerebral protein synthesis: reduces elevated rates of cerebral protein synthesis
GSK3
  inhibition of total GSK3 protein: < 75%

## CC(C)(C)CC1=C2C(=NC3=C(C(=O)CC(C)(C)C3)[C@@]2(C)c2ccccc2)NN1 [BRD3731, (S)-4,7,7-trimethyl-3-neopentyl-4-phenyl-1,2,4,6,7,8-hexahydro-5H-pyrazolo[3,4-b]quinolin-5-one]
β-catenin
  effect on β-catenin: no effect on β-catenin
[1]
  CRMP2 phosphorylation (p-CRMP2): decrease of CRMP2 phosphorylation
[2]
  time of peak brain concentration after injection: 60 min
  brain entry after in vivo dosing: successfully entered the brain
Fmr1^−/y mice [3]; Fmr1^−/y mice
  AGS incidence, chronic dosing: has no effect on AGS incidence
Fmr1^−/y mice [3]; [16]
  AGS incidence, acute dosing: no significant reduction in seizure activity
Fmr1^−/y mice [3]; wild-type mice, 30 mg/kg ip
  AGS incidence, acute dosing: did not affect seizure incidence
Mouse hippocampal slices; [17]
  basal protein synthesis: had no effect
[4]; [18]
  number of evoked action potentials: did not alter activity
  number of spontaneous action potentials: does not reduce spontaneous hyperactivity
[4]; [19]
  number of evoked action potentials: did not alter activity
[5]; 30 mg/kg ip daily for five days, slices 1 hour after last injection
  NMDAR-dependent LTD ex vivo after chronic dosing in vivo: inhibited NMDAR-dependent LTD
[5]
  NMDAR-dependent LTD, acute application: strongly inhibited LTD
[6]; Fmr1^−/y hippocampal slices
  mGluR-dependent LTD: but not BRD3731, blocked induction of LTD
[6]; wild-type hippocampal slices
  mGluR-dependent LTD: but not BRD3731, blocked induction of LTD
[7]; 30 mg/kg ip QD
  APP phosphorylation (T668) in dorsal hippocampus: reduced APP phosphorylation
GSK3β [9]; purified enzymes
  selectivity for GSK3β: about 10 fold
GSK3β [9]
  IC50: 15 nM
GSK3α [14]
  EC50: > 20000 nM
GSK3β [10]
  EC50: 3300 nM
GSK3α [15]
  IC50: 215 nM

## N#Cc1cccc(C(=O)Nc2cc(-c3ccccc3)nn2-c2ccccc2)c1 [CDPPB, 3-cyano-N-(1,3-diphenyl-1H-pyrazol-5-yl) benzamide, reference compound]
Mouse hippocampal slices; wild-type hippocampal slices, 10 μM, versus vehicle
  protein synthesis on mGluR5 stimulation: significantly increased protein synthesis

## Cc1c[nH]c(-c2cnc(NCCNc3ccc(C#N)cn3)nc2-c2ccc(Cl)cc2Cl)n1 [CHIR99021]
[11]
  NMDAR-dependent LTD: reliably inhibit LTD

## Cc1nc(C#Cc2cccnc2)cs1 [MTEP, 3-[(2-methyl-1,3-thiazol-4-yl)ethynyl]-pyridine, reference compound]
wild-type mice; 10 mg/kg ip
  effect of pretreatment on MK-801–induced hyperlocomotion: potentiated MK-801–induced hyperlocomotion

## CC1(C)CC(=O)C2=C(C1)N=C1NNC(C3CC3)=C1[C@]2(C)c1ccccc1 [BRD0320, (S)-3-cyclopropyl-4,7,7-trimethyl-4-phenyl-1,2,4,6,7,8-hexahydro-5H-pyrazolo[3,4-b]quinolin-5-one]
β-catenin
  effect on β-catenin: increase in β-catenin
Fmr1^−/y mice [3]; [16]
  AGS incidence, acute dosing: ameliorates AGS incidence

## Cc1cccc(C#Cc2ccccc2)n1 [MPEP]
Fmr1^−/y mice [12]
  suppression of AGS after chronic dosing (tolerance): greatly reduced after chronic dosing

## O=C1Cc2c([nH]c3ccc(Br)cc23)-c2ccccc2N1 [kenpaullone]
[11]
  NMDAR-dependent LTD: reliably inhibit LTD
